Assay results from ChEMBL document CHEMBL1821659, “N-Benzyl-3-sulfonamidopyrrolidines are a New Class of Bacterial DNA Gyrase Inhibitors” (ACS Med Chem Lett, 2011).
Converted amounts (≈) assume the structure as drawn. The source made the active and inactive calls. No cut-off for these calls is given here.

Experiments:
Salmonella enterica [1] = assay: Antimicrobial activity against Salmonella enterica ATCC 19585 after 14 hrs by microdilution method in presence of efflux pump inhibitor 60 uM MC-207,110; type: functional; conditions: ATCC 19585, 14 h
Salmonella enterica [2] = assay: Antimicrobial activity against Salmonella enterica ATCC 19585 after 14 hrs by macrodilution method in presence of efflux pump inhibitor 60 uM MC-207,110; type: functional; conditions: ATCC 19585, 14 h
Outline: (§1)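 Run on wild-type strains, with 60 μM of the efflux pump inhibitor MC-207,110 added to potentiate compound activity.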

Escherichia coli [3] = assay: Antimicrobial activity against Escherichia coli BW25113 delta tolC after 14 hrs by macrodilution method; type: functional
Outline: (§2)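 MIC determined in the E. coli BW25113 ΔtolC drug-pump knockout, which lacks a functional AcrAB-TolC multidrug efflux pump. The pump inhibitor was applied only to the wild-type strains.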

Streptococcus pneumoniae [4] = assay: Antimicrobial activity against Streptococcus pneumoniae ATCC 10813 after 24 hrs by macrodilution method; type: functional; conditions: ATCC 10813, 24 h
Escherichia coli [5] = assay: Antimicrobial activity against Escherichia coli BW25113 after 14 hrs by macrodilution method in presence of efflux pump inhibitor 60 uM MC-207,110; type: functional; conditions: BW25113, 14 h; outline: as §1
Staphylococcus aureus [6] = assay: Antimicrobial activity against Staphylococcus aureus FRI 100 after 14 hrs by macrodilution method; type: functional; conditions: FRI 100, 14 h
Escherichia coli [7] = assay: Antimicrobial activity against Escherichia coli BW25113 after 14 hrs by microdilution method in presence of efflux pump inhibitor 60 uM MC-207,110; type: functional; conditions: BW25113, 14 h
Pseudomonas aeruginosa [8] = assay: Antimicrobial activity against Pseudomonas aeruginosa K after 16 hrs by microdilution method in presence of efflux pump inhibitor 60 uM MC-207,110; type: functional
Pseudomonas aeruginosa [9] = assay: Antimicrobial activity against Pseudomonas aeruginosa K after 16 hrs by macrodilution method in presence of efflux pump inhibitor 60 uM MC-207,110; type: functional; outline: as §1
[10] = Inhibition of Escherichia coli DNA gyrase assessed as DNA supercoiling using pUC19 as substrate after 30 mins by agarose gel electrophoresis
Outline: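 Gel-based supercoiling assay on pUC19. Supercoiled, linear and relaxed pUC19 were run as marker lanes. Test compounds were applied at a range of μM concentrations.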

Streptococcus pneumoniae [11] = assay: Antimicrobial activity against Streptococcus pneumoniae ATCC 10813 after 24 hrs by microdilution method; type: functional; conditions: ATCC 10813, 24 h
Enterococcus faecalis [12] = assay: Antimicrobial activity against Enterococcus faecalis 1131 after 14 hrs by macrodilution method; type: functional; conditions: Enterococcus faecalis, 1131, 14 h
Escherichia coli [13] = assay: Antimicrobial activity against Escherichia coli BW25113 delta tolC after 14 hrs by microdilution method; type: functional; outline: as §2
Enterococcus faecalis [14] = assay: Antimicrobial activity against Enterococcus faecalis 1131 in presence of reserpine after 14 hrs; type: functional, organism-based
Staphylococcus aureus [15] = assay: Antimicrobial activity against Staphylococcus aureus FRI 100 in presence of reserpine after 14 hrs; type: functional, organism-based
Enterococcus faecalis [16] = assay: Antimicrobial activity against Enterococcus faecalis 1131 after 14 hrs; type: functional, organism-based
Nucleic Acid = assay: Induction of DNA damage at Escherichia coli supercoiled pUC19 bound to DNA gyrase assessed as dsDNA breaks in the absence of ATP at =<3.3 mM after 1 hrs by agarose gel electrophoresis; type: nucleic-acid assay

Row | Structure (SMILES) | MIC (Salmonella enterica [1]) [µM] | MIC (Salmonella enterica [2]) [µM] | MIC (Escherichia coli [3]) [µM] | MIC (Streptococcus pneumoniae [4]) [µM] | MIC (Escherichia coli [5]) [µM] | MIC (Staphylococcus aureus [6]) [µM] | MIC (Escherichia coli [7]) [µM] | MIC (Pseudomonas aeruginosa [8]) [µM] | MIC (Pseudomonas aeruginosa [9]) [µM] | IC50 [10] [µM] | MIC (Streptococcus pneumoniae [11]) [µM] | MIC (Enterococcus faecalis [12]) [µM] | MIC (Escherichia coli [13]) [µM] | Activity (Enterococcus faecalis [14]) | Activity (Staphylococcus aureus [15]) | Activity (Enterococcus faecalis [16]) | Activity (Nucleic Acid)
1 | Cc1ccc(F)cc1S(=O)(=O)N[C@@H]1CCN(Cc2ccc(OC(C)C)cc2)C1 | 80 | 80 | 10 (≈ 4.07 µg/mL) | 160 (≈ 65 µg/mL) | 40 | > 160 | 40 | 80 | 80 | 3.3 | 160 (≈ 65 µg/mL) | > 160 | – | – | – | – | –
2 | Cc1ccc(F)cc1S(=O)(=O)NC1CCN(Cc2ccc(-c3ccccc3)cc2)C1 (stereo not drawn) [GYRAMIDE C] | 10 | 10 | 2.5 (≈ 1.06 µg/mL) | 10 (≈ 4.25 µg/mL) | 20 | 20 (≈ 8.49 µg/mL) | 20 | 20 | 20 | 1.1 | – | > 160 | 2.5 (≈ 1.06 µg/mL) | inactive | inactive | inactive | –
3 | Cc1ccc(F)cc1S(=O)(=O)NC1CCN(Cc2ccc(CC(C)C)cc2)C1 (stereo not drawn) [GYRAMIDE B] | 20 | 20 | 5 (≈ 2.02 µg/mL) | 20 (≈ 8.09 µg/mL) | 40 | 80 (≈ 32.4 µg/mL) | 40 | 40 | 40 | 0.7 | – | > 160 | – | inactive | inactive | inactive | –
4 | Cc1ccc(F)cc1S(=O)(=O)N[C@H]1CCN(Cc2ccc(OC(C)C)cc2)C1 | – | – | 140 (≈ 56.9 µg/mL) | – | – | – | – | – | – | 40.8 | – | – | 140 (≈ 56.9 µg/mL) | – | – | – | –
5 | Cc1ccc(F)cc1S(=O)(=O)NC1CCN(Cc2ccc(OC(C)C)cc2)C1 (stereo not drawn) | – | – | – | – | – | – | – | – | – | – | – | – | – | inactive | inactive | inactive | inactive
